Laboratory results published in ChEMBL document CHEMBL1149323, “Synthesis and evaluation of dihydropyrroloquinolines that selectively antagonize P-glycoprotein” (J Med Chem, 2004).
Values joined by “and” are separate entries in the source; they are usually repeats but may differ in a detail not shown here. Equal entries are not always repeated.

Key:
[1] = system: MCF7; test: Toxicity was determined against of MCF-7 cells at a dose of 10 ug/mL; type: cell-based; conditions: human
Procedure, shortened: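 Drug-sensitive MCF-7 cells exposed to 10 μg/mL compound for 48 h, in triplicate, with 1% ethanol solvent controls. Percentage of cells killed = percentage decrease in sulforhodamine B binding (570 nm) relative to control cultures.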

[2] = biological target: T1, ATP-dependent translocase ABCB1 (Homo sapiens, UniProt P08183); test: Pgp antagonism was determined percentage of NCI/ADR cells surviving in the absence of vinblastine/percentage of NCI/ADR cells surviving in the presence of vinblastine; type: functional, cell-based
T1 sequence (P08183 whole entry): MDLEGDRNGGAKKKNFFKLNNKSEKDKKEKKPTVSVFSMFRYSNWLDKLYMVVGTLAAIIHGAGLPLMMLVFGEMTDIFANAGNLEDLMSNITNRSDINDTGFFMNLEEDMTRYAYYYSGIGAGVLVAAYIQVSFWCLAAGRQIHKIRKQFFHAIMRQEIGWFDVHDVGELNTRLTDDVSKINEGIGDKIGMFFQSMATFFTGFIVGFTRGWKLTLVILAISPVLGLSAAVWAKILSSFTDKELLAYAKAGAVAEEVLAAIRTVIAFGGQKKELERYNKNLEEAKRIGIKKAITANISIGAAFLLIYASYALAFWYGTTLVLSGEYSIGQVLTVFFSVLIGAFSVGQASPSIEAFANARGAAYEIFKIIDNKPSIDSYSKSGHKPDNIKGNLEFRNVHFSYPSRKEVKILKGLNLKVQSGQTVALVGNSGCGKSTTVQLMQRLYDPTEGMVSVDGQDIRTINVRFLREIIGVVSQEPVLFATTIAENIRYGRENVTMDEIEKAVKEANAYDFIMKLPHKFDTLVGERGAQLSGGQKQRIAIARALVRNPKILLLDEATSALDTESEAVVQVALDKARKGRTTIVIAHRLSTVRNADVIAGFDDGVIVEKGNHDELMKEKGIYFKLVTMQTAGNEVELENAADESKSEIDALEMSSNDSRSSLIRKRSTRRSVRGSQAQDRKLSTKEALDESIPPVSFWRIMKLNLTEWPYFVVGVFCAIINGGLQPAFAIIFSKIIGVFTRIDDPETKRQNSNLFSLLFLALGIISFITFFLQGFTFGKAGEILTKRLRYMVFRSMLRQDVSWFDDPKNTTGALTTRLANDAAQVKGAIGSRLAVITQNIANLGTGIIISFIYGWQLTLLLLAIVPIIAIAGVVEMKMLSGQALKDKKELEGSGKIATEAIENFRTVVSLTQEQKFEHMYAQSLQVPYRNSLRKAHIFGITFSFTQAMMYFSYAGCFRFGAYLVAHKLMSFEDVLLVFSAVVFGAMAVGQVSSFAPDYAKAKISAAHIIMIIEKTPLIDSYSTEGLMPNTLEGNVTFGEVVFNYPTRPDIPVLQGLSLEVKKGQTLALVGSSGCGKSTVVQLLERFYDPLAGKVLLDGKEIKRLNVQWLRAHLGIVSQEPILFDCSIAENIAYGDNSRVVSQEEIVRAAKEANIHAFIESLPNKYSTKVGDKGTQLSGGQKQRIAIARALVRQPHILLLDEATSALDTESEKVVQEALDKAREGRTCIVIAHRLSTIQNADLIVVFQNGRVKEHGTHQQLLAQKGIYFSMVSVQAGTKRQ
Procedure, shortened: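 Modulator at 10 μg/mL tested with or without 50 nM vinblastine for 48 h, in triplicate. Survival read by sulforhodamine B at 570 nm against ethanol (1%) controls. Score = % survival without vinblastine / % survival with vinblastine.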

[3] = biological target: Multidrug resistance-associated protein 1 (Homo sapiens, UniProt P33527); test: MRP1 antagonism was determined percentage of MCF-7/VP cells surviving in the absence of vincristine/percentage of MCF-7/VP cells surviving in the presence of vincristine; type: functional
Sequence of Multidrug resistance-associated protein 1 (P33527 whole entry): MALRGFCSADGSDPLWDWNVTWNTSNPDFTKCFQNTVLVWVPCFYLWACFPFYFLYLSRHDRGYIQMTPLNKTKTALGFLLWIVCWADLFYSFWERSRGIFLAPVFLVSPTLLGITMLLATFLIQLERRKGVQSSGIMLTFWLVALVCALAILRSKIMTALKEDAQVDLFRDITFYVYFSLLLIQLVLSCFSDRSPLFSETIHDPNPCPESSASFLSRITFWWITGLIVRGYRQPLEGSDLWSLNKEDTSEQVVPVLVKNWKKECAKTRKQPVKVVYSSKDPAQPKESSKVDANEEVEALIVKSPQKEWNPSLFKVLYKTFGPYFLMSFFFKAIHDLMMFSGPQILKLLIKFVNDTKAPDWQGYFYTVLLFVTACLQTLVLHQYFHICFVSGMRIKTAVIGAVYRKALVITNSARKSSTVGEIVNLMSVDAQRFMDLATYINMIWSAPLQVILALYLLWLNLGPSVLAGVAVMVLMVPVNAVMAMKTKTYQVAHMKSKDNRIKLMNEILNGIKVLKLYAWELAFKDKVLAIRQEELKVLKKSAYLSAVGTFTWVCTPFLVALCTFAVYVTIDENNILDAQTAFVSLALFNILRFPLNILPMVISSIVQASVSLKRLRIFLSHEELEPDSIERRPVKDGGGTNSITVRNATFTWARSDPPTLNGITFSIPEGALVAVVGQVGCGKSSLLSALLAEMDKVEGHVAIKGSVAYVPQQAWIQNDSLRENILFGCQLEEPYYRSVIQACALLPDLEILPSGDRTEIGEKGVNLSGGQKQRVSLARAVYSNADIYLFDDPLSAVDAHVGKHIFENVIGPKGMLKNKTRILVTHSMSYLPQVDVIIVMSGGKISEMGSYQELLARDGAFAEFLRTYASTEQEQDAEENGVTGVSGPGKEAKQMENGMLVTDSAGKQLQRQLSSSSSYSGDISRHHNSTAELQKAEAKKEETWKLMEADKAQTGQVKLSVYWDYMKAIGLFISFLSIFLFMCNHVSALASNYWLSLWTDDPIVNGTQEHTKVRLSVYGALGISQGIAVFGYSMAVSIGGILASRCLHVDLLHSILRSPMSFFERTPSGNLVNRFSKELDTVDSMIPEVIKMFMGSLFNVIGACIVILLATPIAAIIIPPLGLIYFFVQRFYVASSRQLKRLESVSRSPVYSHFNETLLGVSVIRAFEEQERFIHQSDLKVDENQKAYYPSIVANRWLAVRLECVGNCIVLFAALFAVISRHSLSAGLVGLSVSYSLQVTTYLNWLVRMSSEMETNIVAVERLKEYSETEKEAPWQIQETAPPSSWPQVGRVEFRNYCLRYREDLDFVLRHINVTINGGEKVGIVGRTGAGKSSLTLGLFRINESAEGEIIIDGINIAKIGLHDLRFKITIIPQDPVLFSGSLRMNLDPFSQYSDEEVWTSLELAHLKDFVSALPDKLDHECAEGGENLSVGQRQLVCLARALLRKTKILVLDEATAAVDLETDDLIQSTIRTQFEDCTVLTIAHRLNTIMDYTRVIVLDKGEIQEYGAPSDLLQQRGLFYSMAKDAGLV
Procedure, shortened: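 MCF-7/VP cells in RPMI 1640 with 10% FBS. Modulator at 10 μg/mL tested with or without 1 nM vincristine for 48 h, in triplicate. Sulforhodamine B read-out at 570 nm. Score = % survival without vincristine / % survival with vincristine; a score above 1.0 indicates chemosensitization.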

[4] = Ratio of the Pgp to that of MRP1 was determined; type: functional
[5] = Compound was evaluated for broad range of antagonistic activity against multi drug resistance-related protein (MRP) value expressed as IC20; type: functional; parameters: unit not given here
[6] = biological target: T1, ATP-dependent translocase ABCB1; test: Compound was evaluated for broad range of antagonistic activity against P-glycoprotein (Pgp) value expressed as IC20; type: functional
[7] = system: MCF-7 (Homo sapiens); test: Toxicity against MCF-7 cells
[8] = system: Mus musculus; test: In vivo tumor growth inhibition in mice when […] at a day 1; type: functional
Procedure, shortened: (§1)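 Balb/c female mice, 6–8 weeks old, with 10^6 JC murine mammary adenocarcinoma cells injected subcutaneously in the right hind quarter. Treatment began once tumors were palpable (day 1), five mice per group. Dosing on days 1, 5 and 9: 100 mg/kg i.p. PGP-4008·HCl with or without 5 mg/kg doxorubicin. Caliper volumes calculated as (L×W²)/2 through day 15; unpaired t-test with Welch correction.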

[9] = system: Mus musculus; test: In vivo tumor growth inhibition in mice when […] at a day 15; type: functional; procedure, shortened: as §1
[10] = system: Mus musculus; test: In vivo tumor growth inhibition in mice when administered […] at a day 9; type: functional; procedure, shortened: as §1
[11] = system: Mus musculus; test: In vivo tumor growth inhibition in mice when administered […] at a day 12; type: functional; procedure, shortened: as §1
[12] = system: Mus musculus; test: In vivo tumor growth inhibition in mice when administered subcutaneously at a day 5; type: functional; conditions: in the assay text read “intraperitoneally” for “subcutaneously”; procedure, shortened: as §1

SMILES | Toxicity [1] | Ratio [2] | Ratio [3] | Ratio [4] | also measured
Cc1ccc2c(N)c3c(nc2c1)N(Cc1ccccc1)CC3 | 77% and 98% | 1.6 and 0.7 | 1.7 and 1 | 0.9 and 0.7 | 
O=C(Nc1c2c(nc3ccccc13)N(Cc1ccccc1)CC2)c1ccc(F)c(C(F)(F)F)c1 |  |  |  |  | Activity [5]: 0.9; Activity [6]: 4.9; Toxicity [7]: 19 µM
CN1CCc2c1nc1ccccc1c2NC(=O)CCc1cc(C(C)(C)C)c(O)c(C(C)(C)C)c1 | 99% | 1 | 1 | 1 | 
O=C(Nc1c2c(nc3ccccc13)N(Cc1ccccc1)CC2)c1c(F)ccc(F)c1F |  |  |  |  | Activity [5]: 1; Activity [6]: 3.1; Toxicity [7]: > 58 µM
O=C(CN1CCCCC1)Nc1c2c(nc3ccccc13)N(Cc1ccccc1)CC2 | 0% | 18 | 1.1 | 16 | Activity [5]: 1; Activity [6]: 9; Toxicity [7]: 14 µM
O=C(Nc1c2c(nc3ccccc13)N(Cc1ccccc1)CC2)c1c(F)cccc1C(F)(F)F |  |  |  |  | Activity [5]: 0.9; Activity [6]: 2.5; Toxicity [7]: 13 µM
CN1CCc2c1nc1ccccc1c2/N=C(/c1ccccc1)N1CCCCC1 | 58% | 2.4 | 1 | 2.4 | 
CCN(CC)CC(=O)Nc1c2c(nc3ccccc13)N(Cc1ccccc1)CC2 | 14% | 15 | 1 | 15 | 
CCCCN1CCc2c1nc1cc(Br)ccc1c2N | 98% | 1.1 | 1 | 1.1 | 
CN1CCN(CC(=O)Nc2c3c(nc4ccccc24)N(Cc2ccccc2)CC3)CC1 | 21% | 7.5 | 1.1 | 6.8 | 
CN1CCc2c1nc1ccccc1c2NC(=O)CN1CCCCC1 | 51% | 4.1 | 1.2 | 3.4 | 
O=C(Nc1c2c(nc3ccccc13)N(Cc1cccc(Cl)c1)CC2)C12CC3CC(CC(C3)C1)C2 | 33% | 1.2 | 1.2 | 1 | 
Nc1c2c(nc3cc(Br)ccc13)N(C1CCCCC1)CC2 | 99% | 1 | 1 | 1 | 
CC(C)NCC(=O)Nc1c2c(nc3ccccc13)N(C)CC2 | 39% | 1.8 | 1.4 | 1.3 | 
CCOC(=O)CNc1c2c(nc3ccccc13)N(Cc1ccccc1)CC2 |  |  |  |  | Activity [5]: 0.9; Activity [6]: 0.9; Toxicity [7]: 33 µM
CN1CCc2c1nc1ccccc1c2NC(=O)CNCCc1ccc(O)cc1 | 21% | 1.7 | 1.4 | 1.2 | 
CN1CCc2c1nc1ccccc1c2NC(=O)C12CC3CC(CC(C3)C1)C2 | 29% | 4.7 | 0.9 | 5.2 | 
COc1cccc2c1C(=O)c1c(O)c3c(c(O)c1C2=O)C[C@@](O)(C(=O)CO)C[C@@H]3O[C@H]1C[C@H](N)[C@H](O)[C@H](C)O1.O=C(Cc1ccccc1)Nc1c2c(nc3ccccc13)N(Cc1ccccc1)CC2 |  |  |  |  | Tumor volume [8]: 390 mm**3; Tumor volume [9]: 670 mm**3; Tumor volume [10]: 520 mm**3; Tumor volume [11]: 560 mm**3; Tumor volume [12]: 470 mm**3
Nc1c2c(nc3ccccc13)N(Cc1ccccc1)CC2 | 47% | 3.1 | 1 | 3.1 | Activity [5]: 1; Activity [6]: 1; Toxicity [7]: 6.2 µM

SMILES | Toxicity [1] | Ratio [2] | Ratio [3] | Ratio [4] | also measured
Fc1ccc(CNc2c3c(nc4ccccc24)N(Cc2ccccc2)CC3)cc1 |  |  |  |  | Activity [5]: 0.7; Activity [6]: 1.3; Toxicity [7]: > 65 µM
Nc1c2c(nc3ccccc13)N(c1ccccc1)CC2 | 52% | 2.7 | 1.1 | 2.5 | 
CC(C)NCC(=O)Nc1c2c(nc3ccccc13)N(Cc1ccccc1)CC2 | 45% | 13 | 1 | 13 | 
Cc1cc(C)c2c(N)c3c(nc2c1)N(Cc1ccccc1)CC3 | 49% | 3.6 | 1.4 | 2.6 | 
CN1CCc2c1nc1ccccc1c2NC(=O)CNC(C)(C)C | 28% | 3.2 | 1.2 | 2.7 | 
CC(C)(C)NCC(=O)Nc1c2c(nc3ccccc13)N(Cc1ccccc1)CC2 | 29% | 12 | 0.9 | 13 | 
Nc1c2c(nc3cc(Br)ccc13)N(Cc1ccccc1)CC2 | 94% | 1.7 | 1.3 | 1.3 | 
CCC(=O)Nc1c2c(nc3ccccc13)N(C)CC2 |  |  |  | 1.6 | 
CCN(CC)CC(=O)Nc1c2c(nc3ccccc13)N(C)CC2 | 30% | 6 | 1.2 | 5 | 
CCCCN(CCCC)CC(=O)Nc1c2c(nc3ccccc13)N(C)CC2 | 50% | 4.2 | 1.3 | 3.2 | 
CN1CCc2c1nc1ccccc1c2NC(=O)Cc1ccccc1 |  |  |  | 5.6 | 
CN1CCc2c1nc1cc(Br)ccc1c2N | 94% | 1.3 | 1.6 | 0.8 | 
Fc1cccc(CNc2c3c(nc4ccccc24)N(Cc2ccccc2)CC3)c1 |  |  |  |  | Activity [5]: 0.7; Activity [6]: 1.2; Toxicity [7]: > 65 µM
Nc1c2c(nc3ccccc13)N(C1CCCCC1)CC2 | 97% | 0.8 | 0.6 | 1.3 | 
CC(C)(C)c1cc(CCC(=O)Nc2c3c(nc4ccccc24)N(Cc2ccccc2)CC3)cc(C(C)(C)C)c1O | 50% | 13.2 | 1.2 | 11 | 
Cc1ccc2nc3c(c(N)c2c1)CCN3Cc1ccccc1 | 81% | 1.5 | 1.2 | 1.3 | 
COc1cc(CNc2c3c(nc4ccccc24)N(Cc2ccccc2)CC3)cc(OC)c1 |  |  |  |  | Activity [5]: 0.9; Activity [6]: 1.4; Toxicity [7]: 47 µM
COc1cccc2c1C(=O)c1c(O)c3c(c(O)c1C2=O)C[C@@](O)(C(=O)CO)C[C@@H]3O[C@H]1C[C@H](N)[C@H](O)[C@H](C)O1 [DOXORUBICIN] |  |  |  |  | Tumor volume [8]: 430 mm**3; Tumor volume [9]: 1680 mm**3; Tumor volume [10]: 860 mm**3; Tumor volume [11]: 1210 mm**3; Tumor volume [12]: 520 mm**3
